{"data": "Published values gathered from unrelated publications", "target": "Homeodomain-interacting protein kinase 2 (HIPK2, Homo sapiens, UniProt Q9H2X6)", "note": "Protocols differ between the studies behind these lines."}
{"SMILES": "O=C1NC(c2ccccn2)Sc2ccccc21 (stereo not drawn)", "test": "cell-free assay, competition with immobilised ligand", "setting": "1 µM", "measurement": "remaining binding", "result": "80%"}
{"SMILES": "O=C(O)c1ccc2c(c1)nc(NCCc1cccc(F)c1)c1ccncc12", "test": "enzyme activity, inhibitor, radiometric", "setting": "1 µM", "measurement": "remaining activity", "result": "4%"}
{"SMILES": "N#Cc1ccc(Nc2ccc3[nH]c(=O)[nH]c3c2)c(Cl)c1", "test": "cell-free assay, competition with immobilised ligand", "setting": "1 µM", "measurement": "remaining binding", "result": "100%"}
{"SMILES": "CC/C(=N\\NC(=O)NCc1cccc(O)c1)c1ccc(O)c(C)c1O", "test": "enzyme activity, inhibitor", "setting": "0.1 µM", "measurement": "inhibition", "result": "2.1%"}
{"SMILES": "O=C(O)c1ccc2c(c1)nc(Nc1ccc(F)c(Cl)c1)c1ncncc12", "test": "enzyme activity, inhibitor, radiometric", "setting": "1 µM", "measurement": "remaining activity", "result": "2%"}
{"SMILES": "Cc1cc(NC(=O)c2cccc3cc(-c4cccc5[nH]nc(N)c45)ccc23)ccc1F", "test": "enzyme activity, inhibitor", "setting": "0.1 µM", "measurement": "activity vs control", "result": "103%"}
{"SMILES": "Cc1ccc(Nc2nccc(N(C)c3ccc4c(C)n(C)nc4c3)n2)cc1S(N)(=O)=O", "test": "enzyme activity, inhibitor", "setting": "0.3 µM", "measurement": "inhibition", "result": "7%"}
{"SMILES": "COc1ccc2c(c1)O[C@H](c1ccc(OC)c(OC)c1)C[C@@H]2NC(=O)C1(c2ccc3c(c2)OC(F)(F)O3)CC1", "test": "cell-free assay, competition with immobilised ligand", "setting": "1 µM", "measurement": "remaining binding", "result": "98%"}
{"SMILES": "COc1cc2ncnc(Nc3ccc(Oc4ccccc4)cc3C)c2cc1OC", "test": "enzyme activity, inhibitor", "setting": "1 µM", "measurement": "inhibition", "result": "3%"}
{"SMILES": "N#Cc1cccc(Nc2nc3cc(C(=O)O)ccc3c3cncnc23)c1", "test": "enzyme activity, inhibitor, radiometric", "setting": "1 µM", "measurement": "remaining activity", "result": "3%"}
{"SMILES": "CCN(CC)CCNC(=O)c1c(C)[nH]c(/C=C2\\C(=O)Nc3ccc(F)cc32)c1C", "test": "enzyme activity, inhibitor", "setting": "10 µM", "measurement": "inhibition", "result": "89%"}
{"SMILES": "COc1cccc(CNC(=O)c2nc3scc(COCc4ccc(C(=O)O)cc4)c3c(=O)[nH]2)c1", "test": "cell-free assay, competition with immobilised ligand", "setting": "1 µM", "measurement": "remaining binding", "result": "72.9%"}
{"SMILES": "COc1cc(-c2cc(-c3ccc(N4CCNCC4)cc3)cnc2C)cc(OC)c1OC", "test": "enzyme activity, inhibitor", "setting": "0.1 µM", "measurement": "inhibition", "result": "1%"}
{"SMILES": "N#CCCc1ccc2c(c1)-c1[nH]c3ccc([N+](=O)[O-])cc3c1CC(=O)N2", "test": "cell-free assay", "setting": "0.5 µM", "measurement": "remaining signal", "result": "106%"}
{"SMILES": "CNC(=O)Nc1ccc2c(c1)CC[C@@]21OC(=O)N(CC(=O)N(Cc2ccc(F)cc2)[C@@H](C)C(F)(F)F)C1=O", "test": "cell-free assay, competition with immobilised ligand", "setting": "1 µM", "measurement": "remaining binding", "result": "95%"}
{"SMILES": "CCCS(=O)(=O)Nc1ccc(F)c(C(=O)c2c[nH]c3ncc(-c4ccc(Cl)cc4)cc23)c1F", "test": "enzyme activity, inhibitor", "setting": "1 µM", "measurement": "inhibition", "result": "< 10%"}
{"SMILES": "CNC(=O)Nc1ccc2c(c1)[C@@]1(CC2)OC(=O)N(CC(=O)N(Cc2ccc(F)cc2)[C@@H](C)C(F)(F)F)C1=O", "test": "cell-free assay, competition with immobilised ligand", "setting": "1 µM", "measurement": "remaining binding", "result": "78%"}
{"SMILES": "O=C(O)c1ccc2c(c1)nc(NCc1ccccc1)c1ccncc12", "test": "enzyme activity, inhibitor, radiometric", "setting": "1 µM", "measurement": "remaining activity", "result": "51%"}
{"SMILES": "O=C(Nc1ccc(Oc2ccc(F)cc2)cc1)N1CCc2ncccc2[C@H]1c1ccc(F)cc1", "test": "cell-free assay, competition with immobilised ligand", "setting": "1 µM", "measurement": "remaining binding", "result": "79%"}
{"SMILES": "O=C(O)c1ccc2c(c1)nc(Nc1ccccc1Cl)c1ncncc12", "test": "enzyme activity, inhibitor, radiometric", "setting": "1 µM", "measurement": "remaining activity", "result": "3%"}
{"SMILES": "O=C1NC(=O)c2cc(Nc3ccc(F)cc3)c(Nc3ccc(F)cc3)cc21", "test": "cell-free assay", "setting": "0.5 µM", "measurement": "remaining signal", "result": "96.6%"}
{"SMILES": "O=C(O)c1ccc2c(c1)nc(Nc1cccc(F)c1)c1ccncc12", "test": "enzyme activity, inhibitor, radiometric", "setting": "1 µM", "measurement": "remaining activity", "result": "-1%"}
{"SMILES": "CN([C@@H]1CCc2c(CC(=O)O)c3ccccc3n2C1)S(=O)(=O)c1ccc(F)cc1", "test": "cell-free assay, competition with immobilised ligand", "setting": "1 µM", "measurement": "remaining binding", "result": "100%"}
{"SMILES": "O=C(O)c1ccc2c(c1)nc(Nc1ccc3ccccc3c1)c1ncncc12", "test": "enzyme activity, inhibitor, radiometric", "setting": "1 µM", "measurement": "remaining activity", "result": "-3%"}
{"SMILES": "Nc1ncnc2occ(-c3ccc(NC(=O)Nc4cc(C(F)(F)F)ccc4F)cc3)c12", "test": "cell-free assay, inhibitor", "setting": "20 µM", "measurement": "remaining signal", "result": "0.05%"}
{"SMILES": "O=C(O)c1ccc2c(c1)nc(Nc1ccccc1)c1ccncc12", "test": "enzyme activity, inhibitor, radiometric", "setting": "1 µM", "measurement": "remaining activity", "result": "10%"}
{"SMILES": "CN(c1ncccc1CNc1nc(Nc2ccc3c(c2)CC(=O)N3)ncc1C(F)(F)F)S(C)(=O)=O", "test": "enzyme activity, inhibitor", "setting": "1 µM", "measurement": "inhibition", "result": "85.7%"}
